Experimental data taken from ChEMBL document CHEMBL1124804, “Substituted vitamin K epoxide analogues. New competitive inhibitors and substrates of vitamin K1 epoxide reductase” (J Med Chem, 1990).

Key:
[1] = substrate: CC(C)CCCC(C)CCCC(C)CCCC(C)/C=C/C12OC1(C)C(=O)c1ccccc1C2=O; experiment: (§1) Vmax value at Vitamin K epoxide reductase
Summary of the method: (§2)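 Analogues served as alternative substrates in place of vitamin K1 epoxide for beef liver microsomal reductase (0.02% Emulgen 911, DTT), at 10–100 μM (12 levels). Km and Vmax came from rates of quinone product formation, not from substrate consumption. They were reported only where the quinone product was stable to DTT.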

[2] = substrate: CC(C)CCCC(C)CCCC(C)CCCC(C)CC(O)C12OC1(C)C(=O)c1ccccc1C2=O; experiment: as §1; summary of the method: as §2
[3] = substrate: C/C(=C\C(O)C12OC1(C)C(=O)c1ccccc1C2=O)CCCC(C)CCCC(C)CCCC(C)C; experiment: as §1; summary of the method: as §2
[4] = substrate: CC(C)CCCC(C)CCCC(C)CCCC(C)CCC12OC1(C)C(=O)c1ccccc1C2=O; experiment: as §1; summary of the method: as §2
[5] = substrate: C/C(=C\CC12OC1(CO)C(=O)c1ccccc1C2=O)CCCC(C)CCCC(C)CCCC(C)C; experiment: as §1; summary of the method: as §2
[6] = substrate: C/C(=C\CC12OC1(C)C(=O)c1ccccc1C2=O)CCCC(C)CCCC(C)CCCC(C)C; experiment: as §1; summary of the method: as §2
[7] = substrate: C/C(=C\CC12OC1(CF)C(=O)c1ccccc1C2=O)CCCC(C)CCCC(C)CCCC(C)C; experiment: as §1; summary of the method: as §2
[8] = substrate: CC(C)CCCC(C)CCCC(C)CCCC(C)/C=C/C12OC1(C)C(=O)c1ccccc1C2=O; experiment: (§3) Km value at Vitamin K epoxide reductase; summary of the method: as §2
[9] = substrate: CC(C)CCCC(C)CCCC(C)CCCC(C)CC(O)C12OC1(C)C(=O)c1ccccc1C2=O; experiment: as §3; summary of the method: as §2
[10] = substrate: C/C(=C\C(O)C12OC1(C)C(=O)c1ccccc1C2=O)CCCC(C)CCCC(C)CCCC(C)C; experiment: as §3; summary of the method: as §2
[11] = substrate: CC(C)CCCC(C)CCCC(C)CCCC(C)CCC12OC1(C)C(=O)c1ccccc1C2=O; experiment: as §3; summary of the method: as §2
[12] = substrate: C/C(=C\CC12OC1(CO)C(=O)c1ccccc1C2=O)CCCC(C)CCCC(C)CCCC(C)C; experiment: as §3; summary of the method: as §2
[13] = substrate: C/C(=C\CC12OC1(C)C(=O)c1ccccc1C2=O)CCCC(C)CCCC(C)CCCC(C)C; experiment: as §3; summary of the method: as §2
[14] = substrate: C/C(=C\CC12OC1(CF)C(=O)c1ccccc1C2=O)CCCC(C)CCCC(C)CCCC(C)C; experiment: as §3; summary of the method: as §2

B1: Vitamin K epoxide reductase complex subunit 1 (Bos taurus), Q6B4J2 (protein)
chain: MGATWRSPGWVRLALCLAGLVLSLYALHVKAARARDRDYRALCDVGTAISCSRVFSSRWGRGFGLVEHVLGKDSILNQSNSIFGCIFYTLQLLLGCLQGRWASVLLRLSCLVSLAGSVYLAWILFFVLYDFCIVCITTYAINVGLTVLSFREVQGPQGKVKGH
Vmax [1]: 2 pmol/s/mg | Vmax [2]: 1.6 pmol/s/mg | Vmax [3]: 2.4 pmol/s/mg | Vmax [4]: 2.1 pmol/s/mg | Vmax [5]: 3.4 pmol/s/mg | Vmax [6]: 2.9 pmol/s/mg | Vmax [7]: 4 pmol/s/mg | Km [8]: 68 µM | Km [9]: 34 µM | Km [10]: 25 µM | Km [11]: 30 µM | Km [12]: 10 µM | Km [13]: 18 µM | Km [14]: 20 µM
